Data on three molecules can be found in ChEMBL document CHEMBL1157279, “8-methyl-pyridoxatin: A novel N-hydroxy pyridone from fungus OS-F61800 that induces erythropoietin in human cells” (1999).

Activity calls are given as the source filed them. The rule behind the calls is not given here.

Test [1] has as its system Hep 3B2. The test can be described thus: Induction of erythropoietin gene expression in human Hep3B cells assessed as concentration resulting in five fold induction by luciferase reporter assay relative to control. The test is classed as functional. The method in brief:
(§1)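 Hep3B epo-3 cells carrying an EPO-luciferase reporter; compounds tested at 0.1 to 30 µM, in triplicate in at least three experiments. Read-out is the ratio of light units with compound to a 0.5% DMSO vehicle control. TIR5x is the concentration giving fivefold induction; TIRmax is the minimum concentration giving maximum-fold induction. 10 µM CoCl2 served as positive control.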

Test [2] has as its system Hep 3B2. Briefly: Induction of erythropoietin protein expression in human Hep3B cells assessed per ml of protein at 10 uM by ELISA relative to control. Format: functional. In outline: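 Hep3B epo-3 cells incubated 24 h with compound at a single 10 µM; native EPO secreted into culture measured by human EPO ELISA kit, in mU/mL culture, against a 0.5% DMSO vehicle control; 10 µM CoCl2 as positive control.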

A short description of test [3]: Cytotoxicity against human Hep3B cells after 48 hrs by MTT assay. The test is classed as functional, Hep 3B2. The method in brief:
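Hep3B epo-3 cells, 48 h exposure, standard MTT assay; value is concentration giving 90% inhibition (IC90).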

The test system of test [4] is Hep 3B2. Briefly: Induction of erythropoietin gene expression in human Hep3B cells assessed as concentration resulting in maximum fold induction by luciferase reporter assay relative to control. Format: functional. In outline: as §1

As for `Cc1cc(C2CCCCC2)n(O)c(=O)c1.NCCO` [CICLOPIROX OLAMINE], the Activity with Hep 3B2 [1] amounted to 3 µM; in the test with Hep 3B2 [2], 99 mU/mL; with Hep 3B2 [4] it was 15 µM. The IC90 in test [3] was above 20 µM.

On to `C=C[C@]1(C)C[C@H](C)C[C@H](C)[C@H]1c1c(OC)ccn(OC)c1=O`, for which the result with Hep 3B2 [1] and in the test with Hep 3B2 [4] was inactive.

In the case of `C=C[C@]1(C)C[C@H](C)C[C@H](C)[C@H]1c1c(O)ccn(O)c1=O`, the Activity in the test with Hep 3B2 [1] stood at 0.3 µM; in the test on Hep 3B2 [2], 120 mU/mL; with Hep 3B2 [4], 0.7 µM. The IC90 in test [3] is above 20 µM.
